# PubChem BioAssay
# The source made the active and inactive calls.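 The calls were made as follows, unless noted: active = viability at or below 10% of carrier control in both of two separate runs; inconclusive = viability at or below 10% in only one of the two runs; inactive = the rest.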
# What was measured:
# [1] = Her2 expression decrease, cell viability multiplex – SKBR3 breast tumor cells, AlphaScreen, ATP viability, primary screen (AID 461;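 active = Her2 level under about 52% in both replicate screens, with viability over 70% of control, limit read from the data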;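 as to Her2 level: lower value means less Her2 protein in the cells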;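 as to viability: percent of carrier control wells set as 100% viability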); conditions: SKBR3 Her2 protein level, 18-24 h, measured here: SKBR3 viability, ATP luminescence, at 10 µM
# [2] = target: Receptor tyrosine-protein kinase erbB-2 (Homo sapiens) (UniProt P04626); assay: as above; conditions: 18-24 h, at 10 µM, stronger effect = lower value
# [3] = reduced viability of SK-BR-3 breast cancer cells – cell-based, 24 h, human, pilot screen (AID 572); conditions: SK-BR-3 viability, CellTiter-Glo luminescence, at 10 µM, stronger effect = lower value;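 also: compound exposure lasted between 18 and 24 h rather than exactly 24 h; 100% = carrier-treated control wells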
# [4] = HUVEC growth inhibition – cell-based, human, primary screen (AID 575;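 active = viability at or below 30% in both replicate assays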;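 also: 100% = median of untreated cell wells with 0.1% DMSO on each plate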); conditions: HUVEC proliferation, CellTiter-Glo luminescence, 72 h; at 10 µM; stronger effect = lower value
# Outline: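 Timing: 72 h treatment at 37 °C; material: HUVEC primary cells; technique: CellTiter-Glo luminescence measuring cellular ATP; controls: vehicle and MePR control wells; measure: percent of median DMSO-control luminescence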
# [5] = H69AR cell proliferation blockers – human, duplicate replicates, primary screen (AID 580;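 active = viability at or under a set limit in both replicates, limit being median viability minus 3 SD, cut at about 48% in these data, passing the limit was not always enough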;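 also: 100% = mean luminescence of untreated wells and 0% = no signal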); conditions: H69AR lung tumor cells viability, ATP luminescence, 72 h; at 10 µM; stronger effect = lower value
# [6] = MRP1 drug-resistance reversers in H69AR cells – cell-based, doxorubicin co-treatment, pilot screen (AID 601;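 active = viability loss from added drug above about 55%, and viability with drug at most 40%, in both replicates, limit read from the data, passing the limit was not always enough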); conditions: CellTiter-Glo, 72 h, at 10 µM; for differential viability (reversal): stronger effect = higher value
# [7] = yeast transport mutant growth inhibition pilot in 384-well plates, post-Golgi transport modulator project (AID 636; in the data active = inhibition above about 31%); conditions: absorbance 615 nm, about 18 h, stronger effect = higher value
# [8] = growth suppression of yeast trafficking mutant, preliminary HTS, modulators of trafficking downstream of Golgi apparatus project, 1536-format plate, OD 615 nm (AID 637; in the data active = inhibition above about 30%); conditions: yeast transport mutant growth, absorbance 615 nm, 18 h; stronger effect = higher value
# [9] = H69AR cells + 2 uM doxorubicin, measured here: viability with 2 uM doxorubicin, stronger effect = lower value
# [10] = H69AR cells, compound alone cytotoxicity
# Sequence of Receptor tyrosine-protein kinase erbB-2 (Homo sapiens) (P04626 whole entry, looked up): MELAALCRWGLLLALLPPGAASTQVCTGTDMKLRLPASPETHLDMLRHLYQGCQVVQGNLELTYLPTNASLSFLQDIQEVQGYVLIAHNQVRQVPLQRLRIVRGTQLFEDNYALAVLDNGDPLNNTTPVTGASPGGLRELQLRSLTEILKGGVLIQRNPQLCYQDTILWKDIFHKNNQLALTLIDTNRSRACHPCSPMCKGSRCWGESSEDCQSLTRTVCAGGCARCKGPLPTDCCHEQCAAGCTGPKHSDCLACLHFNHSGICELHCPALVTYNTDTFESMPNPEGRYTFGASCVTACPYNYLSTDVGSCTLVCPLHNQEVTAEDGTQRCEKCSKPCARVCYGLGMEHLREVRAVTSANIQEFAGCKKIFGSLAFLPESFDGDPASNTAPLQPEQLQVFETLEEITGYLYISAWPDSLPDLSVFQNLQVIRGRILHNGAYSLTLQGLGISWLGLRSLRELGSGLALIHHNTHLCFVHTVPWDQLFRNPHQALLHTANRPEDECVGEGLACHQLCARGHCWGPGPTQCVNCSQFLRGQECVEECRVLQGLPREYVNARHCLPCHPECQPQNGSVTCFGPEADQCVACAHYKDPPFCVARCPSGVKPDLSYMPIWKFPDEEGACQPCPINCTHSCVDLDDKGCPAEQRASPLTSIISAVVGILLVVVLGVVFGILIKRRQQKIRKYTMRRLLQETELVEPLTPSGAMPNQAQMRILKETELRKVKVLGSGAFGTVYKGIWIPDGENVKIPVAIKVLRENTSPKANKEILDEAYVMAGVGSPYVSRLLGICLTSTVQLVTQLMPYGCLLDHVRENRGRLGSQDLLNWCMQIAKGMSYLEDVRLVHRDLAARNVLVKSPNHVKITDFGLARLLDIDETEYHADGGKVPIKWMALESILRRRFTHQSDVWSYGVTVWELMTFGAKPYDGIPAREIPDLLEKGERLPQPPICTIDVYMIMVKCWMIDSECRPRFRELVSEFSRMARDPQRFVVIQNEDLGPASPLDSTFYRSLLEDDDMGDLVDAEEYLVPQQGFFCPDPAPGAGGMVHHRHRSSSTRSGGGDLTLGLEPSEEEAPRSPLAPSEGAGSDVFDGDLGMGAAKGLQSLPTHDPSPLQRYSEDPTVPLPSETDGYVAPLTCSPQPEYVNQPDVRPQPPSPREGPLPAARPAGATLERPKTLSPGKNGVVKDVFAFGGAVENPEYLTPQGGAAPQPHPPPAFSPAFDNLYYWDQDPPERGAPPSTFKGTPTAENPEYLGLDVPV
SMILES,viability [1] [%],Her2 level [2],viability [3],viability [4],viability [5],differential viability (reversal) ([6]; H69AR cells + 2 uM doxorubicin),"viability [6, 9] [%]","viability [6, 10] [%]",inhibition [7],inhibition [8]
COc1cccc(CN2CCN(C(=O)CC(C)C)CC2)c1,92.5,76% (inactive),92.5% (inactive),87.4% (inactive),86.4% (inactive),-2.34% (inactive),88.7,86.4,0.77% (inactive),-0.83% (inactive)
Cn1c(CCCNC(=O)c2ccccc2)nc2ccccc21,112,83% (inactive),112% (inactive),103% (inactive),100% (inactive),18.6% (inactive),81.7,100,-8.65% (inactive),-1.83% (inactive)
Cc1ccc(OC(=O)CCC(=O)OCCCC(F)(F)C(F)(F)F)cc1,102,104% (inactive),102% (inactive),91.2% (inactive),94.3% (inactive),3.79% (inactive),90.5,94.3,-1.76% (inactive),-1.64% (inactive)
O=C(C1CCN(S(=O)(=O)N2CCC3(CC2)OCCO3)CC1)N1CCOCC1,98,114% (inactive),98% (inactive),99.4% (inactive),94.1% (inactive),3.86% (inactive),90.3,94.1,0.92% (inactive),7.38% (inactive)
Cc1c(Cl)cnc(NC(=O)COC(=O)C(NC(=O)c2ccco2)C(C)C)c1Cl (stereo not given),86,85% (inactive),86% (inactive),92.4% (inactive),83.2% (inactive),10.7% (inactive),72.5,83.2,-1.89% (inactive),-4.76% (inactive)
C=CCNC(=O)c1cc(-c2ccccc2O)on1,97,82.5% (inactive),97% (inactive),99.1% (inactive),86.7% (inactive),0.065% (inactive),86.7,86.7,2.18% (inactive),4.17% (inactive)
CC(=O)C1=C(O)C(=O)N(Cc2ccco2)C1c1ccc2c(c1)OCO2 (stereo not given),108,84.5% (inactive),108% (inactive),119% (inactive),112% (inactive),7.12% (inactive),105,112,-5.07% (inactive),0.48% (inactive)
CCOC(=O)c1ccccc1NC(=O)CSc1nnc(COc2ccccc2C)n1C,63,89% (inactive),63% (inactive),82.6% (inactive),78.7% (inactive),5.67% (inactive),73,78.7,-3.08% (inactive),-9.17% (inactive)
CCCn1c(SCC(=O)N2CCN(c3ccccc3)CC2)nc2ccccc2c1=O,117,90.5% (inactive),117% (inactive),70.7% (inactive),83.8% (inactive),0.045% (inactive),83.8,83.8,8.38% (inactive),32.7% (active)
CCCCC(O)(C(NC=O)C(=O)OC)C(F)(F)F (stereo not given),95.5,85% (inactive),95.5% (inactive),108% (inactive),99.4% (inactive),3.77% (inactive),95.7,99.4,-2.27% (inactive),7.58% (inactive)
CCSc1nc2c(c(=O)n1CC)SC(C)C2 (stereo not given),102,86.5% (inactive),102% (inactive),111% (inactive),94.1% (inactive),6.39% (inactive),87.7,94.1,-5.47% (inactive),6.07% (inactive)
O=C(Cc1c(F)cccc1Cl)Nc1ccncc1,92,91.5% (inactive),92% (inactive),97.5% (inactive),86.4% (inactive),-5.46% (inactive),91.9,86.4,-5.2% (inactive),-0.48% (inactive)
CCCC(c1nnnn1Cc1ccc(OC)cc1)N1CCN(c2ccccc2OC)CC1 (stereo not given),103,112% (inactive),103% (inactive),92.4% (inactive),90% (inactive),-5.73% (inactive),95.7,90,-2.47% (inactive),-2.3% (inactive)
COc1ccc(OCCC(=O)NCc2ccccc2)cc1,103,105% (inactive),103% (inactive),95.7% (inactive),103% (inactive),19.8% (inactive),83.3,103,-3.2% (inactive),2.9% (inactive)
COc1ccccc1OCC(=O)N1CCNC1=O,90,96.5% (inactive),90% (inactive),84% (inactive),102% (inactive),12.2% (inactive),90,102,-1.73% (inactive),-0.98% (inactive)
O=C1CC(=O)N(Cc2cccs2)C(=O)N1,93.5,99% (inactive),93.5% (inactive),103% (inactive),101% (inactive),6.82% (inactive),94,101,-2.76% (inactive),-3.82% (inactive)

SMILES,viability [1] [%],Her2 level [2],viability [3],viability [4],viability [5],differential viability (reversal) ([6]; H69AR cells + 2 uM doxorubicin),"viability [6, 9] [%]","viability [6, 10] [%]",inhibition [7],inhibition [8]
Cc1ncc(CSc2nc3ccccc3[nH]2)c(N)n1,104,92.5% (inactive),104% (inactive),115% (inactive),104% (inactive),16.8% (inactive),87.5,104,-2.03% (inactive),1.43% (inactive)
O=c1cc(CN2CCN(c3ccc(F)cc3)CC2)nc2sccn12,85,118% (inactive),85% (inactive),87.9% (inactive),87.2% (inactive),-4.83% (inactive),92.1,87.2,5.45% (inactive),-14.2% (inactive)
Cc1noc(C)c1S(=O)(=O)NCCN1CCN(c2ccccc2)CC1,96,98.5% (inactive),96% (inactive),96.4% (inactive),96.1% (inactive),3.43% (inactive),92.7,96.1,-0.79% (inactive),-0.79% (inactive)
CCOC(=O)CSc1cn2c(n1)CCC2,99.5,103% (inactive),99.5% (inactive),92% (inactive),92.4% (inactive),-2.28% (inactive),94.7,92.4,-0.79% (inactive),-8.87% (inactive)
CCN1CCN(c2c(Cl)cccc2NC(=O)c2ccco2)CC1,67.5,88% (inactive),67.5% (inactive),98.1% (inactive),97.5% (inactive),7.33% (inactive),90.1,97.5,-3.33% (inactive),-0.32% (inactive)
Cc1nn(C)c(C)c1CNC(=O)c1cc2n(n1)C(C(F)(F)F)CC(c1cccs1)N2 (stereo not given),89.5,83% (inactive),89.5% (inactive),107% (inactive),112% (inactive),18.2% (inactive),93.9,112,0.41% (inactive),0.32% (inactive)
[O-][n+]1c2c(nn1-c1ccccc1Cl)-c1nonc1CC2,102,85% (inactive),102% (inactive),115% (inactive),105% (inactive),20% (inactive),85.5,105,-5.54% (inactive),-0.67% (inactive)
Cc1oc2c(CN3CCCC3)c(O)ccc2c(=O)c1-c1ccccc1,88.5,82% (inactive),88.5% (inactive),80.1% (inactive),89% (inactive),2.93% (inactive),86,89,-4.34% (inactive),0.48% (inactive)
Cc1nn(-c2ccccc2)c(C)c1C(=O)OCC(=O)c1c(N)n(CC(C)C)c(=O)n(C)c1=O,104,74% (inactive),104% (inactive),64.3% (inactive),77.8% (inactive),-24.7% (inactive),102,77.8,-8.4% (inactive),4.75% (inactive)
CCOC(=O)Cn1c(S(=O)(=O)Cc2ccccc2)nc2ccccc21,86,89.5% (inactive),86% (inactive),103% (inactive),91.5% (inactive),4.28% (inactive),87.2,91.5,-0.13% (inactive),-3% (inactive)
NC(=O)CSc1nnc(-c2cnccn2)n1-c1ccccc1,114,97% (inactive),114% (inactive),103% (inactive),89.8% (inactive),7.27% (inactive),82.5,89.8,-5.07% (inactive),1.13% (inactive)
COc1cc(-c2nnc(SCC(=O)c3cc(C)n(CC4CCCO4)c3C)o2)cc(OC)c1OC (stereo not given),104,66.5% (inactive),104% (inactive),76.4% (inactive),77.5% (inactive),-2% (inactive),79.5,77.5,-5.95% (inactive),-4.83% (inactive)
Cc1nc2cc(-n3ccc(=O)cc3)ccc2n1-c1ccccc1,102,93% (inactive),102% (inactive),79.7% (inactive),90.5% (inactive),13.4% (inactive),77.1,90.5,-2.93% (inactive),-3.49% (inactive)
O=S(=O)(NCC1CCCO1)c1cc(Cl)ccc1Br (stereo not given),87.5,121% (inactive),87.5% (inactive),109% (inactive),96.5% (inactive),2.42% (inactive),94.1,96.5,3.25% (inactive),4% (inactive)
O=C1OCc2cc(NC(=O)C3CCCO3)ccc21 (stereo not given),92.5,122% (inactive),92.5% (inactive),101% (inactive),104% (inactive),-0.78% (inactive),105,104,1.84% (inactive),-1.83% (inactive)
COc1ccc(-c2cc(C(F)(F)F)nc(SCC(=O)NCc3ccco3)n2)cc1OC,96.5,84% (inactive),96.5% (inactive),68.1% (inactive),55.2% (inactive),-25.6% (inactive),80.9,55.2,-0.66% (inactive),-0.32% (inactive)
